Measles CPE – compounds protecting cells from measles virus cytopathic effect, primary screen, measles RdRp inhibitor project, single point, MLSMR library, absorbance; AID 841, 2007; Measles virus-infected cells, CPE protection; protection (pct of control), % at 4 µM; 140,000 compounds, 1.5% hits; in the data active = protection mostly above about 24%, no sharp cut-off; inactive = mostly below about 26%
hDAT+cocaine – changed hDAT dopamine uptake under cocaine IC80, either direction, primary screen, cocaine antagonist project, cell-based, LLC-PK1 hDAT, [14C]-dopamine uptake, MLSMR; Sodium-dependent dopamine transporter (Homo sapiens), Q01959; LLC-PK1 hDAT cells, [14C]-dopamine uptake with cocaine IC80; actives deviate in either direction; B-score at 10 µM; 110,000 compounds, 1.3% hits; AID 449768, 2010;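 active = Z score or B-score, a plate-position-corrected score, falls beyond the plate's 99.7% confidence bounds, in either direction; inactive = both scores lie inside the 99.7% bounds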;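 also: scored against the spread of the other compound wells on the same plate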
Target sequence (Q01959 whole entry, looked up): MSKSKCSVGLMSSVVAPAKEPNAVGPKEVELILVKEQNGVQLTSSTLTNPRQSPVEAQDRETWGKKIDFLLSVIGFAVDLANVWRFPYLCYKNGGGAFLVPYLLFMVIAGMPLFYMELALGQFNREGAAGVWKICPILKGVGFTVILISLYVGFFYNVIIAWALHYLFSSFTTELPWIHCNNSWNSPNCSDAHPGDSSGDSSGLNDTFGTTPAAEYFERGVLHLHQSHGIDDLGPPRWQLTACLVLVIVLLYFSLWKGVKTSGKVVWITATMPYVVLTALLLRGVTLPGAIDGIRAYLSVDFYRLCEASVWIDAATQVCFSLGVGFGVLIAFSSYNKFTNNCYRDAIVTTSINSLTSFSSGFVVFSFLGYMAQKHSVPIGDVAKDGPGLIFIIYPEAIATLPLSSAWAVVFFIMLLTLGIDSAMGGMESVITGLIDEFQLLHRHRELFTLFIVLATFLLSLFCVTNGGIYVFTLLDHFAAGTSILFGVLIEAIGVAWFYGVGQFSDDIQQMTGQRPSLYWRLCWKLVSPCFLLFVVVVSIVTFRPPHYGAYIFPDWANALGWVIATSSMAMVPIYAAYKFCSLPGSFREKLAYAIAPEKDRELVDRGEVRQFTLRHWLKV
RAM inhibit – inhibitors of the yeast RAM network, primary screen, dse1pr::URA3 reporter, 5-FOA selection; S. cerevisiae dse1pr::URA3 reporter, 5-FOA growth OD615, 2 d; analog-sensitive cbk1-as2 kinase mutant strain; 190,000 compounds, 1.8% hits; inhibition, % at 50 µM;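 active = inhibition above a set limit, 3 SD over mean compound inhibition, cut at about 8.4% in these data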;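 also: 0% = DMSO-only wells with no growth and 100% = 10 µM 1-NA-PP1 full growth; inhibition rescues growth on 5-FOA so higher OD means more RAM inhibition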
BB579 growth dn – growth inhibitors of yeast BB579 in restrictive medium, primary screen, yeast lifespan-shortening project, S. cerevisiae; OD615, 48 h; inhibition, % at 10 µM; 140,000 compounds, 0.51% hits; AID 804, 2007;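 active = inhibition above a set limit, 3 SD over the mean compound inhibition, cut at about 44% in these data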
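System: DeaD yeast strain BB579; buffer or medium: CSMM-D dextrose restrictive medium; technique: OD at 615 nm; schedule: 4 h cell preincubation, 48 h compound exposure, 30 °C humidified; doses: single 10 µM dose; controls: amphotericin B 10 µg/mL, positive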
WT yeast gro inh – growth inhibition of WT strain, primary screen, mitochondrial fusion inhibitor project, WT and mutant strains, chemical genetic. mitochondrial fusion phenotypic screen. inhibition, % at 10 µM. 190,000 compounds, 2.1% hits; in the data active = inhibition above about 58%; tested in S. cerevisiae
Yeast life ext – compounds extending yeast replicative lifespan, primary screen, S. cerevisiae, OD615; S. cerevisiae growth with nicotinamide; deaD strain in restrictive glucose medium; inhibition of the nicotinamide effect, % at 10 µM; 130,000 compounds, 0.68% hits;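 active = inhibition above a set limit, placed 3 SD over the median of all compounds, cut at about 26% in these data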;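 also: 0% = nicotinamide-treated wells and 100% = cells grown without nicotinamide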
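System: Modified budding yeast, DeaD strain | Buffer or medium: Restrictive glucose medium | Also added: 1.5 mM nicotinamide | Doses: 10 µM single point, 0.25% DMSO | Schedule: 48 h compound exposure at 30 °C, humidified | Detection: Absorbance at 615 nm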
RAM 5-FOA – 5-FOA growth of efflux-deficient control yeast, dose response, counter-screen for RAM network inhibitor project, S. cerevisiae, OD615. shares compounds with RAM inhibit. S. cerevisiae efflux-deficient reporter strain, 5-FOA growth OD615, 2 days. max inhibition, %. 1,200 tested, under 10 active. AID 1305, 2008; call rule not given here;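 also: plate controls were vehicle for no effect and reference inhibitor for full effect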
Active calls of the source: *. Sampled rows, rich in hits. Any-hit rate of the full collection: about 6.1%.

S=C(c1ccc(-c2cc(Cl)ccc2Cl)o1)N1CCCCC1 was read as Measles CPE 14.2, RAM inhibit 12.2*, BB579 growth dn -47.3, WT yeast gro inh 49.8, Yeast life ext -2.6 and RAM 5-FOA 1.0.
Screening CCOc1ccc2nc(SCC(=O)c3ccccc3)sc2c1 returned Measles CPE 10.4, hDAT+cocaine 1.36, RAM inhibit 15.6*, BB579 growth dn -77.8, WT yeast gro inh 22.3, Yeast life ext -8.7 and RAM 5-FOA 2.1.
For C/C(N)=C(/C#N)C(=O)CSc1nc2ccccc2c(=O)n1-c1ccc(C)c(Cl)c1 the results were Measles CPE 8.6, RAM inhibit 11.8*, BB579 growth dn -46.8, WT yeast gro inh 6.4, Yeast life ext 0.2 and RAM 5-FOA 2.6.
COc1ccccc1N(CC(O)COc1ccc(C)cc1)S(=O)(=O)c1ccccc1 (stereo not given) was read as Measles CPE 10.7, RAM inhibit 12.4*, BB579 growth dn -16.7, WT yeast gro inh 33.5, Yeast life ext 6.2 and RAM 5-FOA 1.6.
Cc1ccc(CSc2nc3ccccc3c(=O)n2Cc2ccco2)cc1 was read as Measles CPE 23.4, hDAT+cocaine 0.558, RAM inhibit 14.2*, BB579 growth dn -27.2, WT yeast gro inh 49.7 and RAM 5-FOA 4.4.
`CCC(C(=O)NCc1ccncc1)c1ccccc1` (stereo not given) gave RAM inhibit -1.0 and WT yeast gro inh -6.0.
CCCn1c(NCc2ccccc2NS(=O)(=O)c2ccc(C)cc2)nc2ccccc21 was read as Measles CPE 4.4, RAM inhibit 0.0, BB579 growth dn -34.0, WT yeast gro inh -12.4 and Yeast life ext 5.6.
For COc1ccc(-c2nc3ccccc3c(=O)n2CCOc2cc(C)ccc2C)cc1 the results were Measles CPE 7.8, RAM inhibit 14.0*, BB579 growth dn -54.0, WT yeast gro inh -1.1, Yeast life ext 4.7 and RAM 5-FOA 4.9.
O=C(Nc1ccccc1)C1=C[C@H](C2CCCCC2)C[C@H](OCc2ccc(CO)cc2)O1 was read as hDAT+cocaine -0.0075, RAM inhibit 14.2*, WT yeast gro inh 39.6 and RAM 5-FOA 4.6.
O=C(COC(=O)C1(c2ccccc2F)CCCC1)Nc1ncc(C(F)(F)F)cc1Cl was read as Measles CPE 3.9, RAM inhibit 12.2*, BB579 growth dn -16.9, WT yeast gro inh 13.8, Yeast life ext 3.0 and RAM 5-FOA 0.7.
Screening O=C(/C=C/c1ccc(-c2ccccc2)o1)c1ccccc1 returned Measles CPE 24.5, RAM inhibit 11.4*, BB579 growth dn -15.9, WT yeast gro inh 8.3, Yeast life ext 7.1 and RAM 5-FOA 7.0.
O=[N+]([O-])c1ccc(COc2ccc(-c3[nH]ncc3-c3ccccc3)c(O)c2)cc1 was read as RAM inhibit 5.9, BB579 growth dn -0.9, WT yeast gro inh 37.5 and Yeast life ext 6.9.
COc1ccc(NC(=O)C2CC(=O)NC(Nc3cccc(C)c3)=N2)cc1 (stereo not given) was read as Measles CPE 4.3, hDAT+cocaine 0.0147, RAM inhibit 0.7, BB579 growth dn -35.8, WT yeast gro inh -0.7 and Yeast life ext -11.6.
Screening Cc1ccc(-c2noc(CCC(=O)N3CCN(c4cccc(C(F)(F)F)c4)CC3)n2)cc1 returned Measles CPE 25.1, hDAT+cocaine 0.348, RAM inhibit 11.9*, BB579 growth dn -48.3, WT yeast gro inh 23.9, Yeast life ext -6.9 and RAM 5-FOA 1.4.
For O=C1CCc2ccc(NS(=O)(=O)c3ccc(F)cc3)cc2N1 the results were RAM inhibit -1.4 and WT yeast gro inh -5.3.
Screening CCCC(=O)OCCNc1cc(SCc2ccco2)c2nonc2c1[N+](=O)[O-] returned Measles CPE 9.5, RAM inhibit 13.8*, BB579 growth dn -2.1, WT yeast gro inh 17.7, Yeast life ext 2.5 and RAM 5-FOA 3.3.
`Nc1nc2c(nc(SCc3ccccc3Br)n2C2OC(CO)C(O)C2O)c(=O)[nH]1` (stereo not given) gave RAM inhibit 2.0 and WT yeast gro inh -12.4.
`COc1ccc(CNc2oc(-c3cccc4ccccc34)nc2C#N)cc1` gave Measles CPE 68.3*, hDAT+cocaine 1.21, RAM inhibit 14.9*, BB579 growth dn -30.9, WT yeast gro inh 11.8, Yeast life ext -5.8 and RAM 5-FOA 2.6.
`Cc1ccc(C2=NNC(=O)C(c3ccc(Cl)cc3)C2)cc1` (stereo not given) gave Measles CPE 5.3, hDAT+cocaine 0.0119, RAM inhibit 1.2, BB579 growth dn -45.5, WT yeast gro inh 24.8 and Yeast life ext -5.1.
O=C(C(Sc1ccccc1)c1ccccc1)N1CCN(c2ccccc2F)CC1 (stereo not given) was read as hDAT+cocaine -0.0179, RAM inhibit 14.4*, BB579 growth dn -62.1, WT yeast gro inh 30.4, Yeast life ext -0.1 and RAM 5-FOA 1.2.
Screening CCCCN(C(=S)Nc1ccc(F)cc1)c1c(N)n(CCC)c(=O)[nH]c1=O returned RAM inhibit 1.2 and WT yeast gro inh 2.7.
`COc1ccc(C2CC(c3cccs3)=Nc3ccccc3S2)cc1` (stereo not given) gave Measles CPE 1.6, hDAT+cocaine -1.34, RAM inhibit 1.4, BB579 growth dn -40.4 and WT yeast gro inh 31.9.
Screening CC(NC(=O)COC(=O)/C=C/c1ccc(Cl)cc1)c1ccccc1 (stereo not given) returned RAM inhibit 1.7 and WT yeast gro inh 4.0.
Screening O=C(NCc1ccccc1)c1ccc(S(=O)(=O)N2CCCc3ccccc32)cc1 returned Measles CPE 8.9, hDAT+cocaine 0.297, RAM inhibit 12.2*, BB579 growth dn -70.4, WT yeast gro inh 4.4, Yeast life ext -22.2 and RAM 5-FOA 3.3.
`COc1ccc(-n2nnc3c(SCC(=O)OCc4ccccc4)ncnc32)cc1` gave Measles CPE 3.5, hDAT+cocaine 0.0141, RAM inhibit 13.6*, BB579 growth dn -30.8, WT yeast gro inh -4.3, Yeast life ext -3.1 and RAM 5-FOA 2.6.

High-throughput results: PubChem BioAssay, several laboratories
